Measured values from ChEMBL document CHEMBL3286365, “Neoflavonoids as potential osteogenic agents from Dalbergia sissoo heartwood” (Bioorg Med Chem Lett, 2014).
Activity calls are given as the source filed them. The calls are words filed in the database; no cut-off is given here.

Key:
Type in all cases: functional, cell-based
Calvarial osteoblast [1] = test: Increase in osteocalcin gene expression in rat calvarial osteoblast cells by qPCR analysis
Calvarial osteoblast [2] = test: Osteogenic activity in rat calvarial osteoblast cells assessed as induction of mineralization by Alizarin red-S staining
Method in brief: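 Calvarial osteoblasts trypsinized at 80% confluence and plated at 2.5×10⁴ cells/well. Treated with compound in differentiation medium (ascorbic acid 50µg/ml, β-glycerophosphate 10mM), with medium changed every alternate day for up to 21 days. Fixed in 4% paraformaldehyde for 15 min, stained 30 min with 40mM Alizarin Red-S (pH 4.5). Dye extracted with 10% acetic acid, heated at 85°C, neutralized with ammonium hydroxide, OD read at 405 nm.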

Calvarial osteoblast [3] = test: Increase in BMP-2 gene expression in rat calvarial osteoblast cells by qPCR analysis
Calvarial osteoblast [4] = test: Osteogenic activity in rat calvarial osteoblast cells assessed as induction of cell differentiation by measuring alkaline phosphatase activity using pNPP as substrate by calorimetric analysis; settings: for EC50: Rattus norvegicus, Calvarial osteoblast
Method in brief: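 Primary rat calvarial osteoblasts, trypsinized at about 80% confluence, seeded at 2×10³ cells/well. Treated with compound (100µM, 1µM, 10nM, 100pM, 1pM) or vehicle for 48 h in α-MEM with 10% FBS, 10mM β-glycerophosphate, 50µg/ml ascorbic acid and 1% penicillin/streptomycin. Total ALP measured with p-nitrophenylphosphate substrate, absorbance at 405 nm. Mean±S.D. of three independent experiments.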

Calvarial osteoblast [5] = test: Increase in RunX2 gene expression in rat calvarial osteoblast cells by qPCR analysis
Calvarial osteoblast [6] = test: Increase in collagen 1 gene expression in rat calvarial osteoblast cells by qPCR analysis

Row | Compound | Activity (Calvarial osteoblast [1]) | Activity (Calvarial osteoblast [2]) | Activity (Calvarial osteoblast [3]) | concentration of maximal effect (Calvarial osteoblast [4]) | Activity (Calvarial osteoblast [5]) | Activity (Calvarial osteoblast [6]) | EC50 (Calvarial osteoblast [4])
1 | C=CC(c1ccccc1)c1cc(O)c(OC)cc1OC (stereo unspecified) [DALBERGIPHENOL] | Active | Active | Active | 10 nM | Active | Active | 
2 | COc1cc(OC)c(/C(=C/C=O)c2ccccc2)cc1O | Active | Active | Active | 0.1 nM | Active | Active | 6.46 nM
3 | COc1cc2c(cc1O)C(c1ccccc1)=CCO2 | Active |  | Active | 10 nM | Active | Active | 1700 nM
4 | COc1cc2oc(=O)cc(-c3ccccc3)c2cc1O [DALBERGIN] | Active |  | Active | 0.001 nM | Active | Active | 1.01 nM
5 | COc1cc2oc(=O)cc(-c3ccccc3)c2cc1OC | Active | Active | Active | 1000 nM | Active | Active | 
6 | COC1=CC(=O)c2cc(-c3ccccc3)c3cc(O)c(OC)cc3c2C1=O [LATINONE] | Active |  | Active | 1000 nM | Active | Active | 
